# According to ChEMBL document CHEMBL5550188, “Detection of a Mitochondrial Fragmentation and Integrated Stress Response Using the Cell Painting Assay” (2024):
# The source made the active and inactive calls. No cut-off for these calls is given here.
# How the values were obtained:
# U2OS [1] = experiment: Effect on mitochondrial membrane potential in human U2OS cells at 30 uM incubated for 24 hrs by TRME staining based analysis; format: functional, cell-based
# How it was run: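 U-2OS (5 × 10³/well) were treated 24 h, then given 20 μM FCCP or 0.5% DMSO controls for 10 min. Cells were stained 30 min at 37 °C with 1 μM TMRE plus Hoechst-33342 in complete DMEM, washed, and imaged live in 0.2% BSA/PBS at 10× (TMRE ex/em 549/575 nm).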
# U2OS [2] = experiment: Induction of oxidative stress in human U2OS cells assessed as increase in mitochondrial superoxide level at 30 uM incubated for 1 hr by MitoSox Red staining based analysis; format: functional, cell-based
# How it was run: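 U-2OS at 15,000/well were preloaded 30 min with 5 μM MitoSOX Red plus Hoechst in plain DMEM. They were then treated 60 min in complete DMEM, fixed in 0.5% paraformaldehyde, and imaged at 10×. Integrated MitoSOX intensity per cell was normalized to DMSO (0%) and 10 μM CDNB (100%). Mean ± SD, n = 3.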
# U2OS [3] = experiment: Upregulation of EGLN1 expression in human U2OS cells at 10 to 30 uM incubated for 24 hrs by proteome profiling based analysis; format: functional, cell-based; conditions: dose 10-30 µM
# How it was run: (§1)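 U-2OS seeded at 1 × 10⁶ cells in T75 flasks, treated next day for 24 h at 37 °C versus DMSO. Cells were lysed by freeze–thaw, reduced with TCEP at 55 °C, alkylated with iodoacetamide, acetone-precipitated and trypsin-digested. Peptides were TMT-labelled, split into 10 fractions by high-pH C18, then run on nanoHPLC-MS/MS (orbitrap). Biological triplicates, with pathway over-representation analysis.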
# U2OS [4] = experiment: Upregulation of HMOX1 expression in human U2OS cells at 30 uM incubated for 24 hrs by proteome profiling based analysis; format: functional, cell-based; how it was run: as §1
# U2OS [5] = experiment: Effect on mitochondrial respiration in human U2OS cells assessed as suppression of OCR level at 30 uM measured after 24 hrs by Seahorse analysis relative to control; format: functional
# How it was run: (§2)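 Seahorse XFp Mito Stress Test on U-2OS, 2 × 10⁵ cells per well, seeded overnight. Assay medium was pH 7.4 DMEM with 2 mM GlutaMAX, 1 mM pyruvate and 25 mM glucose. For acute runs, compound was injected after 5 baseline reads, then 10 reads. Otherwise cells were pretreated 24 h. Then oligomycin A, FCCP and rotenone/antimycin A were added. OCR/ECAR were background-subtracted and normalized to the last baseline (100%). Mean ± SD, n = 3.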
# U2OS [6] = experiment: Effect on glycolysis in human U2OS cells assessed as increase in ECAR level at 10 to 30 uM of acute treatment by Seahorse analysis; format: functional, cell-based; conditions: dose 10-30 µM; how it was run: as §2
# U2OS [7] = experiment: Effect on mitochondrial dysfunction in human U2OS cells at 30 uM incubated for 24 hrs by pathway over-representation analysis; format: functional, cell-based; how it was run: as §1
# U2OS [8] = experiment: Inhibition of cell confluence in human U2OS cells at 10 to 50 uM measured after 48 hrs by PI/caspase-3/7 Green dye based analysis; format: functional; conditions: dose 10-50 µM
# How it was run: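 U-2OS at 5000/well were incubated overnight, then given medium with compound or DMSO plus propidium iodide and CellEvent Caspase-3/7 Green. Cells were imaged hourly for 48 h by live-cell imaging. Phase confluence gave growth; red and green object confluence gave PI-positive cells and caspase-3/7 activity.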
# U2OS [9] = experiment: Effect on oxidative phosphorylation in human U2OS cells at 30 uM incubated for 24 hrs by pathway over-representation analysis; format: functional, cell-based; how it was run: as §1
# U2OS [10] = experiment: Effect on mitochondrial morphology in human U2OS cells at high concentration incubated for 20 hrs by Mito Tracker Deep Red dye based CPA assay; format: functional, cell-based
# How it was run: (§3)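 Cell Painting: U-2OS were seeded at 1600 cells/well, then dosed 4 h later for 20 h at 37 °C against a matched-% DMSO control. Live cells were stained 30 min with 100 nM MitoTracker Deep Red, then fixed in 3.7% formaldehyde and permeabilized with 0.1% Triton X-100. They were co-stained with phalloidin, concanavalin A, Hoechst, WGA and SYTO 14. Imaging was high-content, run as triplicate plates; features are Z-scores versus DMSO median/MAD.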
# U2OS [11] = experiment: Upregulation of SLC2A1 expression in human U2OS cells at 10 to 30 uM incubated for 24 hrs by proteome profiling based analysis; format: functional, cell-based; conditions: dose 10-30 µM; how it was run: as §1
# U2OS [12] = experiment: Effect on glucose metabolism in human U2OS cells at 30 uM incubated for 24 hrs by pathway over-representation analysis; format: functional, cell-based; how it was run: as §1
# U2OS [13] = experiment: Effect on HIF1 signaling in human U2OS cells at 30 uM incubated for 24 hrs by pathway over-representation analysis; format: functional, cell-based; how it was run: as §1
# U2OS [14] = experiment: Effect on EIF2 level in human U2OS cells at 30 uM incubated for 24 hrs by proteome profiling based analysis; format: functional, cell-based; how it was run: as §1
# U2OS [15] = experiment: Upregulation of HK2 expression in human U2OS cells at 10 to 30 uM incubated for 24 hrs by proteome profiling based analysis; format: functional, cell-based; conditions: dose 10-30 µM; how it was run: as §1
# U2OS [16] = experiment: Induction of mitochondrial network fragmentation in human U2OS cells incubated for […] by CellLight Mitochondria-GFP assay; format: functional, cell-based; conditions: dose 30.0 µM
# How it was run: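 U-2OS were transduced with CellLight Mitochondria-GFP BacMam 2.0 one day before treatment. 3000 cells/well were seeded in chamber slides. After compound addition, live cells were imaged by confocal microscopy (488/555 nm) continuously over 24 h at 37 °C, 5% CO₂.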
# U2OS [17] = experiment: Downregulation of MRPs level in human U2OS cells at 30 uM incubated for 24 hrs by proteome profiling based analysis; format: functional, cell-based; how it was run: as §1
# U2OS [18] = experiment: Effect on glycolysis in human U2OS cells at 30 uM incubated for 24 hrs by pathway over-representation analysis; format: functional, cell-based; how it was run: as §1
# U2OS [19] = experiment: Induction of integrated stress response in human U2OS cells assessed as increase ATF4 mRNA level at 30 uM incubated for 24 hrs by RT-qPCR analysis; format: functional, cell-based
# How it was run: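 U-2OS at 1 × 10⁵/well in 6-well plates were grown 24 h to ~80% confluence, then treated 24 h versus DMSO. Total RNA (DNase-treated) was reverse-transcribed and ATF4 measured by SYBR Green qPCR. Expression was calculated by ΔΔCt against GAPDH, with DMSO set to 100%. Mean ± SD, n = 3.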
# HEK-293T = experiment: Upregulation of HIF1 level in HEK293T cells transfected with HIF1/luc at 30 uM incubated for 24 hrs by Renilla luciferase base assay; format: functional, cell-based; conditions: Homo sapiens
# How it was run: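 HEK293T were co-transfected (Lipofectamine 2000) with a PGK1-HRE-driven destabilized firefly luciferase reporter and constitutive TK-Renilla. Cells were seeded at 2.5 × 10⁴/well, then treated 24 h the next day, with 100 μM CoCl₂ and 10 μM ML228 as controls. Dual-Glo readout: firefly was normalized to Renilla and expressed as fold induction over DMSO.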
# U2OS [20] = experiment: Downregulation of […] level in human U2OS cells at 10 to 30 uM incubated for 24 hrs by proteome profiling based analysis; format: functional, cell-based; conditions: dose 10-30 µM; how it was run: as §1
# U2OS [21] = experiment: Effect on mitochondrial respiration in human U2OS cells assessed as suppression of OCR level measured after 24 hrs by Seahorse analysis; format: functional, cell-based; how it was run: as §2
# U2OS [22] = experiment: Effect on glycolysis in human U2OS cells assessed as increase in ECAR level at highest concentration measured after 24 hrs by Seahorse analysis; format: functional, cell-based; how it was run: as §2
# U2OS [23] = experiment: Induction of integrated stress response in human U2OS cells assessed as increase ATF4 level at 30 uM incubated for 24 hrs by Western blot analysis; format: functional, cell-based
# How it was run: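 U-2OS grown to 80% confluence in 6-well plates were treated 24 h at 37 °C versus DMSO. ATF4 was detected by immunoblotting, with vinculin as reference protein.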
# U2OS [24] = experiment: Effect on mitochondrial respiration in human U2OS cells assessed as suppression of OCR level at 10 to 30 uM of acute treatment by Seahorse analysis; format: functional, cell-based; conditions: dose 10-30 µM; how it was run: as §2
# U2OS [25] = experiment: Induction of mitochondrial fragmentation in human U2OS cells assessed as puncta-like staining at 30 to 50 uM incubated for 20 hrs by Mito Tracker Deep Red dye based CPA assay; format: functional, cell-based; conditions: dose 30-50 µM; how it was run: as §3
# U2OS [26] = experiment: Induction of mitochondrial fragmentation in human U2OS cells assessed as puncta-like staining at 30 uM incubated for 20 hrs by Mito Tracker Deep Red dye based CPA assay; format: functional, cell-based; how it was run: as §3
# U2OS [27] = experiment: Effect on mitochondrial respiration in human U2OS cells assessed as suppression of OCR level at 10 to 30 uM measured after 24 hrs by Seahorse analysis; format: functional, cell-based; conditions: dose 10-30 µM; how it was run: as §2
SMILES,Activity (U2OS [1]),Activity (U2OS [2]),Activity (U2OS [6]),Activity (U2OS [7]),inhibition (U2OS [8]),Activity (U2OS [9]),Activity (U2OS [13]),Activity (U2OS [19]),Activity (HEK-293T),Activity (U2OS [22]),Activity (U2OS [23]),Activity (U2OS [24]),also measured
Cc1cc(C2CCCCC2)n(O)c(=O)c1 [CICLOPIROX],inactive,Active,inactive,Active,inactive,Active,Active,Active,Active,Active,Active,inactive,Activity (U2OS [3]): Active; Activity (U2OS [4]): Active; Activity (U2OS [5]): ~100%; Activity (U2OS [10]): Active; Activity (U2OS [11]): Active; Activity (U2OS [12]): Active; Activity (U2OS [14]): Active; Activity (U2OS [15]): Active; Activity (U2OS [16]): Dose-Dependent Effect; Activity (U2OS [17]): Active; Activity (U2OS [18]): Active; Activity (U2OS [20]): Active; Activity (U2OS [21]): Dose-Dependent Effect; Activity (U2OS [25]): Active
Cc1cccc(-c2[nH]c(C(C)(C)C)nc2-c2ccc3nccnc3c2)n1,inactive,Active,inactive,Active,inactive,Active,inactive,Active,Active,Active,Active,inactive,Activity (U2OS [26]): Active; Activity (U2OS [27]): Active
